One molecule from ChEMBL document CHEMBL4622923, “Discovery of 4-Phenylpiperidine-2-Carboxamide Analogues as Serotonin 5-HT2C Receptor-Positive Allosteric Modulators with Enhanced Drug-like Properties” (J Med Chem, 2020) can be followed below.

For series [1], the target named is GABA-A receptor; anion channel (Rattus norvegicus) (UniProt O09028+P15431+P18506+P18508+P19969+P20236+P23574+P23576+P28471+P28473+P30191+P62813+P63079+P63138+Q91ZM7+Q9ES14). Kind of series: Displacement of [3H]-muscimol from rat brain GABAA receptor at 10 uM incubated for 90 mins under dark condition by scintillation counting analysis relative to control.
A short description of series [2]: Half life in Sprague-Dawley rat at 20 mg/kg, po. Type of series: ADME, organism-based. The conditions noted are these: in vivo. The essentials:
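Male Sprague-Dawley rats (200–250 g, n = 3/group) dosed orally at 20 mg/kg in 10% DMSO:90% HP-β-CD. Retro-orbital blood sampled at 0.25, 0.5, 1, 2, 4, 8 and 24 h post-dose; plasma analysed externally. Noncompartmental analysis: λ from least-squares terminal log-linear slope, t1/2 = 0.693/λ; mean ± SEM.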

For series [3], the target named is Mu-type opioid receptor (Homo sapiens) (UniProt P35372). In words: Displacement of [3H]-DAMGO from human mu opioid receptor stably expressed in HEK cell membranes at 10 uM incubated for 90 mins under dark condition by scintillation counting analysis relative to control. (Displacement assays read how much labelled ligand stays bound in the presence of the test substance.)

The target of series [4] is Cannabinoid receptor 2 (Homo sapiens) (UniProt P34972). Kind of series: Displacement of [3H]-CP55940 from human CB2 receptor expressed in HEK-Flp-In cell membranes at 10 uM incubated for 90 mins under dark condition by scintillation counting analysis relative to control.
The nature of series [5]: Oral bioavailability in Sprague-Dawley rat at 20 mg/kg. Conditions: in vivo; call rule not given here. The class given is ADME, organism-based. The procedure, abridged:
(§1)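 Male Sprague-Dawley rats, 200–250 g, n = 3/group, randomly assigned; dosed 10 mg/kg iv or 20 mg/kg po in 10% DMSO:90% HP-β-CD. Retro-orbital blood sampled predose and 0.08 (iv only), 0.25, 0.5, 1, 2, 4, 8, 24 h. Noncompartmental analysis; Cmax read directly from plasma concentration–time plot; mean ± SEM.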

In series [6] the target is T1, 5-hydroxytryptamine receptor 2C (Homo sapiens, UniProt P28335).
T1 sequence (P28335 whole entry): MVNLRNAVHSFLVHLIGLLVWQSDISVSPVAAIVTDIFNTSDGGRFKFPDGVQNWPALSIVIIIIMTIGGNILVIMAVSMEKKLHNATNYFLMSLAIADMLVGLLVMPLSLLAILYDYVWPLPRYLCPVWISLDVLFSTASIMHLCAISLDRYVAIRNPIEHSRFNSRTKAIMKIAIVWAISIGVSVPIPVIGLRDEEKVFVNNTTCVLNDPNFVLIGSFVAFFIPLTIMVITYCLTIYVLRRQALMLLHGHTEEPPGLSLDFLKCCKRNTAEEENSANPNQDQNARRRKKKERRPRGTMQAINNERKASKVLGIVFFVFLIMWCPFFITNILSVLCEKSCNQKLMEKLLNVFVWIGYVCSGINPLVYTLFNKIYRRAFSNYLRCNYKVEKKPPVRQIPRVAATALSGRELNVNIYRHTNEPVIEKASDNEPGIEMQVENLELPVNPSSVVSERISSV
In words: Agonist activity at human 5HT2CR expressed in CHO cells assessed as increase in intracellular calcium release at 1 nM incubated for 15 mins measured at 1 secs interval for 120 secs by calcium 4 dye based FLIPR assay relative to 5-HT. Type of series: cell-based. Conditions: 0.001 µM. The essentials:
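h5-HT2CR (unedited INI isoform) stably expressed in CHO cells; cells plated ~24 h, serum-free medium 3 h, then Calcium 4 dye with 2.5 mM probenecid in Ca/Mg-free HBSS pH 7.4 for 60 min at 37°C plus 15 min at room temperature. Compound given alone, read for 15 min before 5-HT. Peak fluorescence is expressed relative to the 5-HT Emax. 4-6 biological replicates, each in triplicate.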
In general terms: Calcium assays in cells follow changes in intracellular calcium, usually with a dye or a luminescent sensor.

The target of series [7] is Alpha-2A adrenergic receptor (Homo sapiens) (UniProt P08913). In words: Displacement of [3H]-rauwolscine from human adrenergic alpha2A receptor transiently expressed in HEKT cell membranes at 10 uM incubated for 90 mins under dark condition by scintillation counting analysis relative to control.
The target in a further series is CYP2C19 (Homo sapiens, UniProt P33261). In words: Inhibition of CYP2C19 (unknown origin) at 10 uM relative to control. The class given is ADME. The procedure, abridged:
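Each CYP isoform inhibition assay run with test compound at 10 µM; reported as percent inhibition.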

In another series the target is 5-HT2A receptor (Homo sapiens, UniProt P28223). In words: Positive allosteric modulation of human 5HT2AR expressed in CHO cells assessed as increase in 5-HT induced intracellular calcium release at 1 nM preincubated for 15 mins followed by 5-HT addition and measured at 1 secs interval for 360 secs by calcium 4 dye based FLIPR assay relative to 5-HT. Conditions: CHO cells expressing human 5HT2AR. Type of series: cell-based. The essentials: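 CHO cells stably expressing human 5-HT2AR, serum-starved 3 h, then loaded with Calcium 4 dye plus 2.5 mM probenecid in HBSS (no Ca/Mg, pH 7.4) for 60 min at 37°C and 15 min at room temperature. Test compound added 15 min before 5-HT (10 pM-10 μM). FLIPR fluorescence read every 1 s for 360 s after 5-HT. Emax from 4-parameter fit, normalized to 5-HT maximum.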

Series [8] can be described thus: Clearance in Sprague-Dawley rat at 20 mg/kg, po. Type of series: ADME, organism-based. The conditions noted are these: in vivo. The essentials: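 Male Sprague-Dawley rats (200–250 g, n = 3/group) dosed po at 20 mg/kg in 10% DMSO:90% HP-β-CD. Retro-orbital blood taken from 0.25 to 24 h. Noncompartmental analysis; mean ± SEM.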
For series [9], the target named is Sodium-dependent noradrenaline transporter (Homo sapiens, UniProt P23975). Kind of series: Displacement of [3H]-nisoxetine from human NET stably expressed in HEK cell membranes at 10 uM incubated for 90 mins under dark condition by scintillation counting analysis relative to control.
The target of series [10] is D(1B) dopamine receptor (Homo sapiens) (UniProt P21918). Kind of series: Displacement of [3H]-SCH23390 from human dopamine D5 receptor expressed in HEKT cell membranes at 10 uM incubated for 90 mins under dark condition by scintillation counting analysis relative to control.
The test system of a further series is Rattus norvegicus. In words: Potentiation of WAY163909-induced neurobiological activity in Sprague-Dawley rat assessed as increase in number of rat choosing WAY163909 associated lever at 2 mg/kg, ip treated 15 mins prior to WAY163909 addition and measured after 15 mins by drug discrimination test (reference value: 53%). The class given is functional.
The target of series [11] is 5-hydroxytryptamine receptor 1B (Homo sapiens) (UniProt P28222). Kind of series: Displacement of [3H]-GR125743 from human 5HT1B stably expressed in HEK cell membranes at 10 uM incubated for 90 mins under dark condition by scintillation counting analysis relative to control.
Series [12] in a line: Volume of distribution at steady state in Sprague-Dawley rat at 10 mg/kg, iv. The class given is ADME, organism-based. The conditions noted are these: in vivo. The essentials:
as §1

Series [13] is described as follows: Ratio of drug level in brain to plasma in Sprague-Dawley rat at 10 mg/kg, iv after 0.25 hrs. The class given is ADME, organism-based. The procedure, abridged: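 Male Sprague-Dawley rats, n = 3/group, given 10 mg/kg iv in 10% DMSO:90% HP-β-CD. Brain and plasma collected at 0.25 and 1 h after dosing. Brain concentration (ng/g) divided by plasma concentration (ng/mL); mean ± SEM.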

Sequence of Sodium-dependent noradrenaline transporter (P23975 whole entry): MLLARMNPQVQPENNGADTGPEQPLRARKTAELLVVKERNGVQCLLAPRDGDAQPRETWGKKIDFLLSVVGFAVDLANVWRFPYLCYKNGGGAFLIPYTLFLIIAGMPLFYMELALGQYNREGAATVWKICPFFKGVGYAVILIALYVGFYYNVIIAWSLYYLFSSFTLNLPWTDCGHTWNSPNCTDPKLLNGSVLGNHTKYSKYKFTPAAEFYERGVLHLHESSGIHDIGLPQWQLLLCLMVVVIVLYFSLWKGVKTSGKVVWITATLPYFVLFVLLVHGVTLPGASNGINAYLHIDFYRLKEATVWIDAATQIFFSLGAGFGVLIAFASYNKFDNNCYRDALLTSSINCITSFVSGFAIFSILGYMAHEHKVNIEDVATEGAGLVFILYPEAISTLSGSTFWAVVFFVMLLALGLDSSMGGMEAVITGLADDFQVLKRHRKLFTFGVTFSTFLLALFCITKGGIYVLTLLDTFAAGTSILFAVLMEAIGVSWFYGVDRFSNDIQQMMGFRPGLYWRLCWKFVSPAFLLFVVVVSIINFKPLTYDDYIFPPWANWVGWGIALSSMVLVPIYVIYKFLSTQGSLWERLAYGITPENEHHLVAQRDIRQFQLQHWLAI
Sequence of 5-hydroxytryptamine receptor 1B (Homo sapiens) (P28222 whole entry): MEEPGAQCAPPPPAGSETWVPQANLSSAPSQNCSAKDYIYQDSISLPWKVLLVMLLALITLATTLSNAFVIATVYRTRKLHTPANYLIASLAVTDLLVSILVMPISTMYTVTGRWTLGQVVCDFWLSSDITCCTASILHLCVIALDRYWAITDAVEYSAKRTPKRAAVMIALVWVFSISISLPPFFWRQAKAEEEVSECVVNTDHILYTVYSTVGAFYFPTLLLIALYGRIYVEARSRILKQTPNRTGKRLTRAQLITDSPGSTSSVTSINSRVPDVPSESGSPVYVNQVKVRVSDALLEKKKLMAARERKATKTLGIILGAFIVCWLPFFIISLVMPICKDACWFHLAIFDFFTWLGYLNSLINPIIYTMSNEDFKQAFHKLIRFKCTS
Sequence of CYP2C19 (P33261 whole entry, canonical isoform): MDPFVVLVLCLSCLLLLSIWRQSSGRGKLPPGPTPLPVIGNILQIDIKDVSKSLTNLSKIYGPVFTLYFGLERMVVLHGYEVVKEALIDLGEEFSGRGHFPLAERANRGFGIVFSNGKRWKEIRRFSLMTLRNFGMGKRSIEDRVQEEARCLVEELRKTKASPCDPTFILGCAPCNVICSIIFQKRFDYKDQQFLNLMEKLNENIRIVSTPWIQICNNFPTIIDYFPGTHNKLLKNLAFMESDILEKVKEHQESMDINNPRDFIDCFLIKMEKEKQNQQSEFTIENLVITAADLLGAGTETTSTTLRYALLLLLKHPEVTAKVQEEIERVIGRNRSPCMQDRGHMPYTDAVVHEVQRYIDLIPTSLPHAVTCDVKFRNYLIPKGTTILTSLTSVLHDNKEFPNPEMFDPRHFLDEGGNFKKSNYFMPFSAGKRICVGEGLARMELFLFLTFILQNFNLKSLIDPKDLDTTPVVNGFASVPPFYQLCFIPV
Sequence of Cannabinoid receptor 2 (Homo sapiens) (P34972 whole entry): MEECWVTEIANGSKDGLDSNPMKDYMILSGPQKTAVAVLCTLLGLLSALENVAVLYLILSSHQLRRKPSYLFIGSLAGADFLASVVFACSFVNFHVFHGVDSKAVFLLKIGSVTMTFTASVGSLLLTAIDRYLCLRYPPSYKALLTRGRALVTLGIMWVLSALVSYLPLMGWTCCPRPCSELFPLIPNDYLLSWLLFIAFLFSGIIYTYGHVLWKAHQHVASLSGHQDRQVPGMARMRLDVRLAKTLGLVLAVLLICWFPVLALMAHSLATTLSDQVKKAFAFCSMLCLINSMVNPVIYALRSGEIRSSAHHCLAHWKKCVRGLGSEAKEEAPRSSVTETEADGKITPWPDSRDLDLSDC
Sequence of Mu-type opioid receptor (Homo sapiens) (P35372 whole entry): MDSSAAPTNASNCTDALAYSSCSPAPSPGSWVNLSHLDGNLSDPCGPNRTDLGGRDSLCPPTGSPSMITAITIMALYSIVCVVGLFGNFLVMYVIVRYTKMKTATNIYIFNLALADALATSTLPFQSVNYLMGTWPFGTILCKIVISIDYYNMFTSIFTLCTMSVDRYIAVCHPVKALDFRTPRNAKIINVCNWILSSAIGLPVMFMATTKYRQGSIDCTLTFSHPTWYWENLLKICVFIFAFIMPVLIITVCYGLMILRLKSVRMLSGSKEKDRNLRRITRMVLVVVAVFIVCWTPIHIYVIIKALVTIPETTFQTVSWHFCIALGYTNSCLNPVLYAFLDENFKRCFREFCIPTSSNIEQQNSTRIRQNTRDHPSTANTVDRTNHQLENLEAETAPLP
Sequence of 5-HT2A receptor (P28223 whole entry): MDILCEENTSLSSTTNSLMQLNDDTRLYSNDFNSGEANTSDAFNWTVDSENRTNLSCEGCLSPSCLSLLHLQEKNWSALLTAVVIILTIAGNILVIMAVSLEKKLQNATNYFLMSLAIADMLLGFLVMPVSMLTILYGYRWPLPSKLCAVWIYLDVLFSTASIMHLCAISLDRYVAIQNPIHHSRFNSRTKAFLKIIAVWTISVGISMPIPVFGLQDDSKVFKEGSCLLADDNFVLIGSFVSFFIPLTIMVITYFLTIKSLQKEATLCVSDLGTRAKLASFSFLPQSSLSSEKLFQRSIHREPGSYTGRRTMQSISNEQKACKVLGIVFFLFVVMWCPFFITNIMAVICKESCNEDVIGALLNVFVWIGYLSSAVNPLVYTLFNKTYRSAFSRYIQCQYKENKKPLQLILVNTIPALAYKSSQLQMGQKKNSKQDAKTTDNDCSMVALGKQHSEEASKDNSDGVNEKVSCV
Sequence of D(1B) dopamine receptor (Homo sapiens) (P21918 whole entry): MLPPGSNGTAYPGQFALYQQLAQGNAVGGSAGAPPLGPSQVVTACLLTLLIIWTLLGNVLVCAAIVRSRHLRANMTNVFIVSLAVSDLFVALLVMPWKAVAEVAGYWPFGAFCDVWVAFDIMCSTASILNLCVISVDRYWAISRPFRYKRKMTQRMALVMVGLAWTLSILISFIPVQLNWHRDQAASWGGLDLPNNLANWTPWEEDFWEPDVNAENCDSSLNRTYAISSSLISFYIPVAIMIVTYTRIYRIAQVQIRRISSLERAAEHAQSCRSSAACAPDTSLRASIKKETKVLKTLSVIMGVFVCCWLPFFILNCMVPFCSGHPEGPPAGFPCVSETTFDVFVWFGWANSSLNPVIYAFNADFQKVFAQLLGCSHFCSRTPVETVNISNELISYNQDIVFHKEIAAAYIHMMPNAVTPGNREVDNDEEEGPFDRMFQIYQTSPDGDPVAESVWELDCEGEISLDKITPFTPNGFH
Sequence of Alpha-2A adrenergic receptor (Homo sapiens) (P08913 whole entry): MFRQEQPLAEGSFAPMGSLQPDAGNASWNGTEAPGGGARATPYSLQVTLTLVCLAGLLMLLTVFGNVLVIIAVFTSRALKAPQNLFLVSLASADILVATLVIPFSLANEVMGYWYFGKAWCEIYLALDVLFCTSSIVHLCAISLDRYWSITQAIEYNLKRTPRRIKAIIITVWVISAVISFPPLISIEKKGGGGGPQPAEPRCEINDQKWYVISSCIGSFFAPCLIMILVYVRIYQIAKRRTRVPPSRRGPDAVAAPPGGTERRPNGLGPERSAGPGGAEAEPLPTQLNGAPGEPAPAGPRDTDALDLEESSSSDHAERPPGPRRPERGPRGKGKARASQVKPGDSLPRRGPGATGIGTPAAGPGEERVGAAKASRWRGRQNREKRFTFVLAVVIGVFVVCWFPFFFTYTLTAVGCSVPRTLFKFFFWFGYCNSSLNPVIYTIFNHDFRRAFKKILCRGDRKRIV

Broadly, the inhibition is the change of the read-out against control, counted positive when it falls. Usually Emax stands for the size of the effect at its maximum, as opposed to the concentration needed. In general, CL/F refers to the apparent clearance, not corrected for the fraction that reaches the circulation. What is called Vdss is the apparent volume that relates the amount in the body to the concentration in plasma or blood. A higher Vdss goes with extensive tissue distribution. Regarding `O=C(NC[C@H](O)CO)[C@@H]1C[C@H](c2ccccc2)CCN1` (mixture of isomers), the inhibition in series [1] is 7%; in series [3], 23.3%; in series [4] it was 30.6%; in series [7], -7.6%; in [9], 74.4%; in [10], 9.4%. The inhibition in series [11] is 12.3%. The same molecule showed a t1/2 in [2] of 4.4 h. Further, the F in series [5] is recorded as 36.3%. The results for the Activity entry (in series [6]; in the series with Rattus norvegicus) were “Not Active” and 92%, respectively. Besides, the inhibition at 10 µM against CYP2C19 was determined as 0%. The Emax at 0.1 h, 0.001 µM on 5-HT2A receptor is 103%. For the same molecule, the CL/F in [8] was 182 mL/min/kg. In addition, the Vdss in series [12] was 5.4 L/kg. Also, the BPR in series [13] is 0.07.
